From ChEMBL document CHEMBL1158684, “Cicadapeptins I and II: new Aib-containing peptides from the entomopathogenic fungus Cordyceps heteropoda” (2005)
Activity calls are given as the source filed them. No cut-off for these calls is given here. Where a SMILES comes first, the peptide text is derived from it. [ ]: non-standard residue; d: D form. The star is where a group is joined. Hyp = O=C(O)[C@@H]1C[C@@H](O)CN1; Decanoyl = CCCCCCCCCC(=O)*; X1 = CC(C)C[C@@H](CN)N*; Aib = CC(C)(N)C(=O)O

How the values were obtained:
[1] = tested on: Escherichia coli; assay: Antimicrobial activity against Escherichia coli at 100 ug/disk by disk diffusion assay; type: functional; settings: read-out: IZ
Procedure, shortened: (§1)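 Bacterial targets grown 24 h in nutrient broth. 0.6 mL of culture was spread on 9 cm nutrient agar plates and dried 1 h. Test samples in 10 µL MeOH were applied to 4 mm filter paper disks, air-dried 1 h and placed on the plates. Read-out was the inhibition zone diameter in mm.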

[2] = tested on: Bacillus subtilis; assay: Antimicrobial activity against Bacillus subtilis at 100 ug/disk by disk diffusion assay; type: functional; settings: read-out: IZ; procedure, shortened: as §1
[3] = tested on: Bacillus cereus; assay: Antimicrobial activity against Bacillus cereus at 100 ug/disk by disk diffusion assay; type: functional; settings: read-out: IZ; procedure, shortened: as §1
[4] = tested on: Colletotrichum gloeosporioides; assay: Antimicrobial activity against Colletotrichum gloeosporioides by disk diffusion assay; type: functional
Procedure, shortened: (§2)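 Filamentous fungal targets were tested on potato dextrose agar plates spread with 0.6 mL spore suspension (1 × 10^6 spores/mL) and dried 1 h. Samples in 10 µL MeOH were loaded on 4 mm paper disks, air-dried 1 h and laid on the plates. Activity was scored as inhibition zone size in mm.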

[5] = tested on: Bacillus subtilis; assay: Antimicrobial activity against Bacillus subtilis by disk diffusion assay; type: functional, organism-based; procedure, shortened: as §1
[6] = tested on: Fusarium oxysporum; assay: Antimicrobial activity against Fusarium oxysporum by disk diffusion assay; type: functional; procedure, shortened: as §2
[7] = tested on: Bacillus cereus; assay: Antimicrobial activity against Bacillus cereus by disk diffusion assay; type: functional, organism-based; procedure, shortened: as §1
[8] = tested on: Escherichia coli; assay: Antimicrobial activity against Escherichia coli by disk diffusion assay; type: functional, organism-based; procedure, shortened: as §1
[9] = tested on: Colletotrichum fragariae; assay: Antimicrobial activity against Colletotrichum fragariae by disk diffusion assay; type: functional; procedure, shortened: as §2
[10] = tested on: Botrytis cinerea; assay: Antimicrobial activity against Botrytis cinerea by disk diffusion assay; type: functional; procedure, shortened: as §2
[11] = tested on: Bacillus subtilis; assay: Antimicrobial activity against Bacillus subtilis at 30 ug/disk by disk diffusion assay; type: functional; settings: read-out: IZ; procedure, shortened: as §1
[12] = tested on: Bacillus cereus; assay: Antimicrobial activity against Bacillus cereus at 30 ug/disk by disk diffusion assay; type: functional; settings: read-out: IZ; procedure, shortened: as §1

Q: With `CCCCCCCCCC(=O)N1C[C@H](O)C[C@H]1C(=O)N1C[C@H](O)C[C@H]1C(=O)N[C@H](C(=O)NC(C)(C)C(=O)N[C@@H](CCC(N)=O)C(=O)NC(C)(C)C(=O)N[C@H](C(=O)N[C@H](CN)CC(C)C)[C@@H](C)CC)C(C)C` [CICADAPEPTIN II] (Decanoyl-[Hyp][Hyp]V[Aib]Q[Aib]I-X1) as the molecule, how does the zone of inhibition at 100 µg/disc [1] read?
A: Its zone of inhibition at 100 µg/disc is 16 mm.

Q: What about the zone of inhibition at 100 µg/disc [2] of the same molecule?
A: The zone of inhibition at 100 µg/disc was 11 mm.

Q: What about the zone of inhibition at 100 µg/disc [3] of the same molecule?
A: The zone of inhibition at 100 µg/disc was 12 mm.

Q: With `CCCCCCCCCC(=O)N1C[C@H](O)C[C@H]1C(=O)N1C[C@H](O)C[C@H]1C(=O)N[C@H](C(=O)NC(C)(C)C(=O)N[C@@H](CCC(N)=O)C(=O)NC(C)(C)C(=O)N[C@@H](CC(C)C)C(=O)N[C@H](CN)CC(C)C)C(C)C` [CICADAPEPTIN I] (Decanoyl-[Hyp][Hyp]V[Aib]Q[Aib]L-X1) as the molecule, how does the zone of inhibition at 100 µg/disc [1] read?
A: The zone of inhibition at 100 µg/disc was 16 mm.

Q: What about the zone of inhibition at 100 µg/disc [2] of the same molecule?
A: The zone of inhibition at 100 µg/disc was 13 mm.

Q: And the zone of inhibition at 100 µg/disc [3]?
A: The zone of inhibition at 100 µg/disc was 13 mm.

Q: For `CCCCCCC(=O)CCCCCC/C=C/C[C@@H](O)[C@H](O)[C@@](N)(CO)C(=O)O` [MYRIOCIN], which “inhibition zone (IZ)” value [4] is on record?
A: Its value is 8 mm.

Q: What about the Activity [5] of the same molecule?
A: Its Activity is “inactive”.

Q: And the “inhibition zone (IZ)” value [6]?
A: The value was 17 mm.

Q: And the Activity [7]?
A: Its Activity is “inactive”.

Q: What about the Activity [8] of the same molecule?
A: The Activity was “inactive”.

Q: And the “inhibition zone (IZ)” value [9]?
A: Its value is 14 mm.

Q: And the “inhibition zone (IZ)” value [10]?
A: The value was 28 mm.

Q: For `CN(C)[C@@H]1C(O)=C(C(N)=O)C(=O)[C@@]2(O)C(O)=C3C(=O)c4c(O)cccc4[C@@](C)(O)[C@H]3C[C@@H]12` [TETRACYCLINE], which zone of inhibition at 30 µg/disc [11] is on record?
A: Its zone of inhibition at 30 µg/disc is 18 mm.

Q: And the zone of inhibition at 30 µg/disc [12]?
A: The zone of inhibition at 30 µg/disc was 29 mm.
